# Experiment: Toxicity liver stage against HepG2, at 10uM
# Assay type: cell-based
# Design: test concentration 10 uM, cell line HepG2-A16-CD81EGFP
# Conditions: human, HepG2-A16-CD81EGFP cells; read-out: INHIBITION
# Summary of the method: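 Uninfected HepG2-A16-CD81EGFP cells, 3 × 10^3 per well, 1536-well, plated on prespotted compound at 10 μM final, parasite-free screening media added to match infected plates; puromycin 10 μM positive, DMSO 0.5% negative; run in parallel with 48 h PbLuc assay at 37 °C, 5% CO2; viability by CellTiter-Glo luminescence, normalized to controls.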
smiles,measurement,value
CC[C@H](C)[C@H](N)C(=O)N1CC(=O)c2sc(NCc3ccccc3)nc2C1,cytotoxicity at 10 µM,-9.58%
CC(C)Oc1ncccc1CNC(=O)N1CCC(n2cccc2)CC1,cytotoxicity at 10 µM,3.48%
CCN(CC)Cc1ccc(C(=O)N2CCN(CC(C)O)CC2)o1 (stereo unspecified),cytotoxicity at 10 µM,-9.65%
CC(C)CN1CCN(S(=O)(=O)c2cn(C)cn2)Cc2cccnc21,cytotoxicity at 10 µM,-144%
Cc1cc(NC(=O)N(CCC#N)CCCN(C)C)ccc1F,cytotoxicity at 10 µM,-57.7%
CN(CCC(C)(C)O)C(=O)C1CCC(=O)N(Cc2ccc(Cl)cc2)C1 (stereo unspecified),cytotoxicity at 10 µM,7.67%
CN(C)C(=O)c1cc(-c2ccc(S(C)(=O)=O)cc2)c2cnn(C)c2n1,cytotoxicity at 10 µM,3.63%
CN(C)Cc1cn2c(n1)CN(CC1CCCC1)CC2,cytotoxicity at 10 µM,-149%
O=C1CN(c2ccc(CNc3cncc(-n4cccn4)n3)cc2)CCN1,cytotoxicity at 10 µM,-13.3%
Cc1ccc(C(=O)N2CCc3ncc(Cn4cccn4)n3CC2)cn1,cytotoxicity at 10 µM,7.25%
O=C(c1ccc(=O)[nH]n1)N1CCCC1C1CCCC1 (stereo unspecified),cytotoxicity at 10 µM,-7.09%
COC(=O)C(NC(=O)Nc1ccc(C(C)=O)cc1)C(C)C (stereo unspecified),cytotoxicity at 10 µM,4.31%
N#CCCN(CCC#N)C(=O)COC1CCCCC1,cytotoxicity at 10 µM,0.631%
COc1cc(CC(O)CO)c(OC)c2c1OCO2 (stereo unspecified),cytotoxicity at 10 µM,-9.96%
O=C(O)c1cc(S(=O)(=O)Nc2cccc3c2OCCO3)c(Cl)cc1F,cytotoxicity at 10 µM,-7.08%
O=C(Cc1ccccn1)N1CCN2C[C@H](Oc3cccc(F)c3)C[C@H]2C1,cytotoxicity at 10 µM,3.94%
O=C(c1ccoc1)N1CCO[C@]2(CCC[C@@H]2COCc2cccnc2)C1,cytotoxicity at 10 µM,6.32%
CCN(C(=O)c1cccc2c1OCO2)c1ccccc1,cytotoxicity at 10 µM,0.944%
CCN(CC)Cc1ccc(C(=O)NC2CCc3ccccc32)o1 (stereo unspecified),cytotoxicity at 10 µM,-3.97%
Cn1cnnc1CN1CCC2(CCC(=O)N(Cc3ccccn3)C2)CC1,cytotoxicity at 10 µM,7.82%
CN(C)S(=O)(=O)N1CCCC(c2cccc(Cc3ccc(F)cc3)n2)C1 (stereo unspecified),cytotoxicity at 10 µM,38.9%
Cc1noc(CN(C)C(=O)c2n[nH]c(N)c2-c2ccccc2)n1,cytotoxicity at 10 µM,-2.14%
COCC1CN(C(=O)N2CCCC2)Cc2cnn(CC3CCCC3)c21 (stereo unspecified),cytotoxicity at 10 µM,9.23%
Cc1ccc(C(=O)N(C)Cc2ccc(Br)o2)c(=O)[nH]1,cytotoxicity at 10 µM,8.6%
Cc1cnn(CCNCC(=O)NCC2(c3ccccc3)CC2)c1,cytotoxicity at 10 µM,5.58%
CCOC(=O)CNC(=O)NCc1cc(C)n(-c2ccc(OC)cc2)c1C,cytotoxicity at 10 µM,8.27%
Cc1nnsc1CNC(=O)Nc1cccc(N2CCN(C)C2=O)c1,cytotoxicity at 10 µM,-3.97%
Cc1nc(C)n(CC2CCCN2Cc2coc(-c3cccs3)n2)n1 (stereo unspecified),cytotoxicity at 10 µM,-9.61%
Cc1nn(CCC(=O)N2CCN(Cc3cnn(C)c3C)CC2)c(C)c1Br,cytotoxicity at 10 µM,4.07%
CC(O)CN1CCN(C(=O)c2cccc(CC#N)c2)CC1 (stereo unspecified),cytotoxicity at 10 µM,-3.74%
Cc1nc(C)c2c(n1)CCN(C(=O)C1(C#N)CC1)CC2,cytotoxicity at 10 µM,-102%
CC(C)n1cnc(C2CN(C)c3ccc(C(=O)NC4CCCC4)cc32)n1 (stereo unspecified),cytotoxicity at 10 µM,10.4%
c1ccc(O[C@H]2CC[C@H]3[C@H]2OCCN3Cc2nccs2)nc1,cytotoxicity at 10 µM,-12.6%
CCc1nc2n(n1)CC(NCc1nc(-c3cccnc3)no1)CC2 (stereo unspecified),cytotoxicity at 10 µM,-8.66%
Cc1cc(C(=O)N2CCNC(=O)CC2)c(C)n1CC(F)(F)F,cytotoxicity at 10 µM,1.88%
Cc1cccc(CN2CCc3c(nc(N4CCCCC4C)[nH]c3=O)C2)n1 (stereo unspecified),cytotoxicity at 10 µM,-0.336%
CNc1cc(C(=O)N2CCOC(C(=O)NC3CCCC3)C2)ccn1 (stereo unspecified),cytotoxicity at 10 µM,8.16%
CN(CCCOc1ccccc1Cl)C(=O)CN1CCCCCC1=O,cytotoxicity at 10 µM,-9.63%
CCS(=O)(=O)NC(CCSC)C(=O)Nc1cccc(C)c1C (stereo unspecified),cytotoxicity at 10 µM,-2.51%
O=C(COc1cc(Cl)cc(Cl)c1)NCc1nncn1C1CC1,cytotoxicity at 10 µM,-11.5%
CCCS(=O)(=O)CC(=O)N1CCN(CC2CC2)c2ccccc21,cytotoxicity at 10 µM,-7.44%
CC(C)CNC(=O)c1c(-n2cnnn2)sc2c1CCCC2,cytotoxicity at 10 µM,10.8%
O=S(=O)(N1CCOCC1)N1CCCC(c2ccccn2)C1 (stereo unspecified),cytotoxicity at 10 µM,2.23%
Cc1oncc1C(=O)N[C@@H]1CN(Cc2ccco2)C[C@@H]2CCCO[C@@H]21,cytotoxicity at 10 µM,-109%
CC1CCCN(S(=O)(=O)N2CCOC3(CCCC3)C2)C1 (stereo unspecified),cytotoxicity at 10 µM,-1.57%
Cc1cc(C)c(CNC(=O)N2CCCC2c2ccc(F)cc2)c(=O)[nH]1 (stereo unspecified),cytotoxicity at 10 µM,1.38%
CC(=O)N1CCN(c2ccc3ccc(C(=O)NC4CCCC4)cn23)CC1,cytotoxicity at 10 µM,8.15%
Cc1cc(NCc2ccc(N3CCNC(=O)C3)cc2)nc(C)n1,cytotoxicity at 10 µM,-4.99%
O[C@@H]1C[C@@H](c2nc(-c3ccccc3)no2)N(Cc2cccnc2)C1,cytotoxicity at 10 µM,3.69%
NCC1[C@H]2CN(CCc3ccccc3)C[C@@H]12 (stereo partly specified),cytotoxicity at 10 µM,5.22%
Cc1ccc(NCc2cc(C#N)ccc2F)cc1-n1nnnc1C,cytotoxicity at 10 µM,-1.66%
O=C(CCn1ccccc1=O)Nc1ccc(I)cc1,cytotoxicity at 10 µM,7.27%
O=C1CCC(CCC(=O)N2CCC2c2cccs2)=NN1 (stereo unspecified),cytotoxicity at 10 µM,6.13%
Cc1nc(C(C)C)sc1C(=O)N1CCN(C2CN3CCC2CC3)CC1 (stereo unspecified),cytotoxicity at 10 µM,3.79%
CNC(=O)c1cccc(CN2CCC(N(C)Cc3ncc(C)o3)C2)c1 (stereo unspecified),cytotoxicity at 10 µM,-103%
CCCNCc1ccc(-c2ccnc3[nH]ccc23)cc1,cytotoxicity at 10 µM,66%
Cc1cccc(C(C)(C)CNC(=O)CN(C)S(=O)(=O)c2cccnc2)c1,cytotoxicity at 10 µM,7.41%
CCn1ccnc1CN(C)Cc1nc(Cc2ccccc2F)no1,cytotoxicity at 10 µM,0.686%
Cc1cccc(CNc2cc(C3CCCNC3)ccn2)n1 (stereo unspecified),cytotoxicity at 10 µM,3.81%
CCc1noc(C(C)N2CCC(O)CC2)n1 (stereo unspecified),cytotoxicity at 10 µM,0.26%
Cn1ccnc1SCCNC(=O)Cn1cnc2ccccc2c1=O,cytotoxicity at 10 µM,-20.7%
Cc1cnn(CCNCc2csc(-c3ccco3)n2)c1,cytotoxicity at 10 µM,-5.28%
O=C(CCCc1ccc(Cl)cc1)N1CCN(C(=O)c2ccc[nH]2)CC1,cytotoxicity at 10 µM,10.7%
COC(C(=O)N1CCCN(Cc2cscn2)CC1)c1ccccc1 (stereo unspecified),cytotoxicity at 10 µM,-8.34%
CC1CCN(c2ncc(C#N)c(N)n2)CC1,cytotoxicity at 10 µM,15.5%
CCn1ccnc1CN1CCN(C(C)C(=O)NCc2ccco2)CC1 (stereo unspecified),cytotoxicity at 10 µM,7.79%
c1ccc(CCN2CCC(OCC3CCCCO3)CC2)nc1 (stereo unspecified),cytotoxicity at 10 µM,-4.9%
COc1ccccc1CC(=O)N1CCC(NCc2ccccn2)CC1,cytotoxicity at 10 µM,-11.5%
Cc1nc(CC(=O)N2CCC(Nc3cccnn3)CC2)cs1,cytotoxicity at 10 µM,-9.45%
CC(C)(C)CNC1(Cc2cc(C(C)(C)O)on2)COC1,cytotoxicity at 10 µM,-6.11%
COc1ccc(NC(=O)NCC(O)c2ccccc2F)c(OC)c1 (stereo unspecified),cytotoxicity at 10 µM,3.22%
O=C(c1ccc2cc[nH]c2c1)N1CCC(Nc2cccnn2)CC1,cytotoxicity at 10 µM,-5.06%
CC(C)(C)c1cc(=O)[nH]c(-c2ccccc2CN2CCC[C@@H](O)C2)n1,cytotoxicity at 10 µM,-43.3%
Cc1cc(C(=O)N2CCC3(CC2)CC(c2cccnc2)C(=O)N3C)no1 (stereo unspecified),cytotoxicity at 10 µM,1.48%
CC(C)CN1CCCn2nc(CNC(=O)CN3CCOC3=O)cc2C1,cytotoxicity at 10 µM,0.541%
CC(C)c1nnsc1CNC(=O)C1CCN(C(=O)C2CC2)CC1,cytotoxicity at 10 µM,-0.439%
Cc1nc(-c2ccc(CNS(=O)(=O)N(C)C)cc2)ccc1C(N)=O,cytotoxicity at 10 µM,-8.53%
COc1cccc(-c2nc3c([nH]2)CCNC3)c1F,cytotoxicity at 10 µM,-44.7%
CC(C(=O)NCC(C)(C)c1ccc2c(c1)OCCO2)n1cncn1 (stereo unspecified),cytotoxicity at 10 µM,13.8%
Cc1nc(NC(=O)CNC(=O)c2c(F)cccc2Cl)n[nH]1,cytotoxicity at 10 µM,-10.2%
Cn1ccc2cc(C(=O)N3CCOCC3)ccc21,cytotoxicity at 10 µM,1.91%
Cn1nc(Cn2cccn2)c2c1CN(C1CCOCC1)C2,cytotoxicity at 10 µM,10.1%
N#CC1C(=O)Nc2c(cnn2C2CCCC2)C12CCCC2 (stereo unspecified),cytotoxicity at 10 µM,-7.54%
Cn1nccc1-c1nnn2c1COC(CNCc1nccs1)C2 (stereo unspecified),cytotoxicity at 10 µM,-1.07%
Cc1nn(C)c2nc(N3CCNC(=O)C3C(C)C)sc12 (stereo unspecified),cytotoxicity at 10 µM,-10%
Cn1cc(C[C@H]2[C@H](N3CCOCC3)CCN2C(=O)c2ccco2)cn1,cytotoxicity at 10 µM,2.44%
Cc1ccc(C2CN(CCS(=O)(=O)C(C)C)CCO2)c(C)c1 (stereo unspecified),cytotoxicity at 10 µM,8.25%
O=C(c1ccccn1)N1CCOC2(COCCN(Cc3cc[nH]n3)C2)C1 (stereo unspecified),cytotoxicity at 10 µM,0.0227%
CCc1nnc(CN2CCc3ccc(S(N)(=O)=O)cc32)o1,cytotoxicity at 10 µM,1.41%
COc1ccccc1CCNC(=O)NCC(=O)Nc1cccnc1,cytotoxicity at 10 µM,-15.2%
CCN(Cc1nc2c(cnn2C)c(=O)[nH]1)c1ccc(F)cc1,cytotoxicity at 10 µM,-1.67%
O=C(Cn1nc(-c2ccc(F)cc2)oc1=O)NCc1ccc(F)cc1,cytotoxicity at 10 µM,4.13%
Cc1ncc2c(n1)CN(Cc1nc(Cc3ccccc3)no1)CC2,cytotoxicity at 10 µM,-12.4%
CC(Cn1cccn1)NC(=O)NCCc1cccs1 (stereo unspecified),cytotoxicity at 10 µM,-15.3%
CC(C)CCN1C2(CCN(C(=O)CN(C)C)C2)c2ccccc2S1(=O)=O (stereo unspecified),cytotoxicity at 10 µM,-4.14%
Cn1nc(-c2ccccc2NC(=O)c2cncc(Br)c2)ccc1=O,cytotoxicity at 10 µM,0.461%
CCOCCCC(=O)Nc1cccnc1-n1ccnc1C,cytotoxicity at 10 µM,9.21%
Cc1cc(F)ccc1-n1cc(O)c(C(=O)NCC[S+](C)[O-])n1 (stereo unspecified),cytotoxicity at 10 µM,9.38%
Cc1c[nH]nc1C1CCN(S(=O)(=O)N(C)C)CC1,cytotoxicity at 10 µM,0.462%
O=C(NCCCn1ccnn1)C1CCCN(C2CCCC2)C1 (stereo unspecified),cytotoxicity at 10 µM,-6.03%
CCOc1ccc2cc(C(=O)NCCNc3ccc(C)nn3)[nH]c2c1,cytotoxicity at 10 µM,1.64%
COCCN1CCN(CC(O)c2ccc(C(F)(F)F)cc2)CC1 (stereo unspecified),cytotoxicity at 10 µM,-10.7%
Cc1ccc2cccc(S(=O)(=O)N(C)CC3CCN(C)CC3)c2n1,cytotoxicity at 10 µM,-1.6%
c1cn(CC2CC2)c(C2CCN(CCC3CCOC3)CC2)n1 (stereo unspecified),cytotoxicity at 10 µM,-8.64%
CCc1nccn1CCCNC(=O)c1cnn(-c2ccccc2OC)c1,cytotoxicity at 10 µM,-17.1%
Cc1ccc(CN2CCc3[nH]nc(C(=O)N4CCN(C)CC4)c3C2)o1,cytotoxicity at 10 µM,-8.19%
CC(=O)NCCC(=O)Nc1cccc(N2CCN(CC3CC3)CC2)c1,cytotoxicity at 10 µM,-5.62%
Fc1cnc(N2CCCC3(CCN(Cc4ccco4)C3)C2)nc1 (stereo unspecified),cytotoxicity at 10 µM,-84.9%
O=C(NC1CC1)[C@H]1CN(Cc2ccccc2)C[C@@H]1C(=O)c1ccccc1,cytotoxicity at 10 µM,0.401%
CC1CCCN(C(=O)c2ccc(-c3ccco3)o2)C1 (stereo unspecified),cytotoxicity at 10 µM,4.23%
Cc1cc(CN2CCCC2Cn2cncn2)no1 (stereo unspecified),cytotoxicity at 10 µM,-10%

# — ChEMBL document CHEMBL4513216, “Probing the Open Global Health Chemical Diversity Library for Multistage-Active Starting Points for Next-Generation Antimalarials” (ACS Infect Dis, 2020)
